# Screens as filed in PubChem.
# A selection follows.
# Apaf-1 act = human Apaf-1 activation | activity change, negative = activation, % at 20 µM | O14727 | AID 489031 | Apaf-1 apoptosome caspase-3 activation, DEVD-Rh110 fluorescence; stronger effect = lower value | 330,000 compounds, 0.31% hits;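 active = activity change at or below -40% at 20 µM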
#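 Assay system – biochemical Apaf-1 apoptosome reconstitution · Medium – 20 mM HEPES buffer, pH 7.5, containing CHAPS and BSA · Incubation – 30 min preincubation, 50 min reaction, room temperature · Measured by – Caspase-3-released Rh110 fluorescence, 540 nm emission, 480 nm excitation · Read-out – Caspase-3 cleavage activity downstream of Apaf-1 activation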
# Rh110 interf act = Rh110 signal interference in Apaf-1 activator counter-screen. shares compounds with Apaf-1 act. fluorescence interference (activity change), % at 20 µM, hits read low. Rh110 fluorescence interference, quenched caspase reaction, Ex480/Em540. AID 504616. 980 tested, under 10 active;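 active = mean activity change at or below -40% when tested at 20 µM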
# Apaf-1 act conf = Apaf-1 (human) activation, single-dose confirmed | shares compounds with Apaf-1 act | reconstituted apoptosome caspase-3 activity, DEVD-Rh110 fluorescence; stronger effect = lower value | activity change, negative = activation, % at 20 µM | 980 compounds, 5% hits;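 active = mean activity change at or below -40%, meaning activation of 40% or more, at 20 µM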
# * marks the source's active call; other numbers are inactive results; nt = not tested or not shown.
SMILES,Apaf-1 act,Rh110 interf act,Apaf-1 act conf
O=C1C(=C(O)c2ccccc2)C(=O)c2ccccc21,41.5,nt,nt
CCCCCc1cc(=O)oc2c(C(CCN3CCCC(C)C3)c3ccc4c(c3)OCO4)c(OC)cc(OC)c12 (stereo not given),65.6,nt,nt
Cc1ccc2c(c1)C(=O)C(=O)N2Cc1ccc(Cl)cc1,40.0,nt,nt
CCc1ccc(NC(=S)Nc2cccc3cnccc23)cc1,88.6,nt,nt
COc1cccc2c1C(=O)c1c(O)c3c(c(O)c1C2=O)C[C@@](O)(C(=O)CO)C[C@@H]3O[C@H]1C[C@H](N)[C@H](O)[C@H](C)O1,57.7,nt,nt
C/C(=C\C(=O)c1ccc(Br)cc1)NCc1ccccc1,-235.3*,9.4,20.6
Cc1[nH]c2ccc(C(=O)NCC(C)(C)N3CCOCC3)cc2c1C,-519.3*,0.3,7.7
CCN1CCN(Cc2ccc(NC(=O)c3ccc(C)c(NC(=O)C(=O)c4c[nH]c5ccccc45)c3)cc2C(F)(F)F)CC1,74.4,nt,nt
Fc1ccc(-[n+]2nc(Nc3ccccc3)sc2-c2c3ccccc3cc3ccccc23)cc1,42.5,nt,nt
CCOc1cc(CNc2ccc(O)cc2)ccc1OCc1ccc(Cl)cc1Cl,93.5,nt,nt
O=C1C(Cl)=C(NCCN2CCOCC2)C(=O)c2ccccc21,46.4,nt,nt
Cc1cccc(-c2cc3c(nn2)-c2ccccc2C3=O)c1,91.1,nt,nt
COc1cc(NCc2ccccc2)c2ncn(Cc3ccccc3)c2c1,49.5,nt,nt
Cc1ccc2nc(/C(C#N)=C\c3ccc(N4CCOCC4)o3)[nH]c2c1,44.1,nt,nt
CC(C)[C@H](CN1CCC[C@H]1CN1C(N)=NC[C@@H]1Cc1ccccc1)N1C[C@@H](Cc2ccccc2)N(CCc2ccc(Cl)c(Cl)c2)C1=N,82.3,nt,nt
COc1ccc(C(CCN2CCCC(C)C2)c2c(OC)cc(OC)c3c(-c4ccccc4)cc(=O)oc23)cc1 (stereo not given),54.4,nt,nt
O=C(c1ccccc1)N1CCCOC1c1ccccc1 (stereo not given),-67.0*,6.0,15.8
COC(=O)c1nn(-c2ccc(OC)cc2)c(=O)cc1Sc1ccc(C)cc1,-333.1*,-3.6,12.0
O=C(NCc1ccco1)Nc1ccc2nsnc2c1,59.0,nt,nt
C#CCOCCOCCOCCNc1nc(N2CCN(C(=O)CCCCCCCCCCNC(=O)[C@H]([C@@H](C)CC)n3cc(CCCCN=C(N)N)nn3)CC2)nc(N2CCN(C(=O)CCCCCCCCCCNC(=O)[C@H]([C@@H](C)CC)n3cc(CCCCN=C(N)N)nn3)CC2)n1,41.3,nt,nt
Cn1c(CN2CCCC2)nc2cc(NC(=O)COc3ccccc3)ccc21,53.4,nt,nt
COc1cc(O)c(NC(C)=O)c2nonc12,86.5,nt,nt
COCCNC(=O)c1c(N)n(CCCn2ccnc2)c2nc3ccccc3nc12,93.9,nt,nt
CCOc1cc(C)c(S(=O)(=O)Nc2ccc(Cl)cn2)cc1C,-40.5*,5.0,14.4
COc1ccc(C(=O)Nc2ccc(C(=O)c3ccccc3)cc2)cc1,-385.4*,-2.3,2.2
SMILES,Apaf-1 act,Rh110 interf act,Apaf-1 act conf
CCn1c2ccccc2c2c3ncc4cccn4c3ccc21,61.7,nt,nt
CCCNC(=O)c1ccc(SC)cc1OC,-173.5*,8.8,4.6
N#Cc1ccc(C23CC4(C2)[C@H](CN(CC2CCCCC2)[C@@H]4c2ccccc2)C3c2ccc(C(F)(F)F)cc2)cc1 (stereo not given in full),42.3,nt,nt
NC(N)=N/N=C/c1c(Cl)cccc1Cl,1.1,nt,nt
O=C(Nc1ccc(Oc2ccccc2)cc1)C1CCN(c2c3c(nc4ncnn24)CCC3)CC1,41.0,nt,nt
COc1ccc(C2C(C(=O)c3ccco3)=C(O)C(=O)N2CCCn2ccnc2)c(OC)c1 (stereo not given),57.2,nt,nt
Cc1ccc(-n2nc3ccc(N)cc3n2)cc1Cl,96.3,nt,nt
O=C(CSc1c[nH]c2ccccc12)N1CCOCC1,-42.2*,19.2,14.4
COc1ccccc1NC(=O)Nc1ccccc1C(N)=O,-630.4*,5.5,6.5
O=C(Nc1ccccc1)c1ccc2nc(-c3ccco3)c(-c3ccco3)nc2c1,60.0,nt,nt
CC(C)N1CCN(Cc2cnc(-c3ccccc3)s2)CC1CCO (stereo not given),-45.5*,0.1,8.8
Cc1ccccc1-n1c(C)nc2ccccc21,-75.2*,-5.7,5.3
